Assay results taken from ChEMBL document CHEMBL1687893 (Eur J Med Chem, 2011).

Key:
Mus musculus [1] = assay: Antiinflammatory activity against xylene-induced ear edema in Kunming mouse assessed as reduction in ear swelling thickness at 100 mg, ip administered 2 hrs post challenge measured after 30 mins; assay type: functional
Procedure, shortened: (§1)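 Male Kunming mice (~20 g), fasted 12 h, groups of 6. Compound given i.p.; 30 min later 0.015 mL xylene applied to front and back surfaces of right ear, left ear as control. Killed 2 h after xylene; 7 mm circular ear sections weighed and measured. Swelling taken as weight and thickness over untreated left ear. Mean ± S, one-way ANOVA.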

MCF7 [2] = assay: Cytotoxicity against human MCF7 cells assessed as growth inhibition after 72 hrs; settings: MCF7, 72 h
Mus musculus [3] = assay: Antiinflammatory activity against xylene-induced ear edema in Kunming mouse assessed as reduction in ear swelling weight at 100 mg, ip administered 2 hrs post challenge measured after 30 mins; assay type: functional; procedure, shortened: as §1
MDA-MB-231 = assay: Cytotoxicity against human MDA-MB-231 cells assessed as growth inhibition after 72 hrs; settings: MDA-MB-231, 72 h
[4] = molecular target: Prostaglandin G/H synthase 1 (Ovis aries) (UniProt P05979); assay: Inhibition of ovine COX-1 at 10 uM by ELISA relative to licofelone
MCF7 [5] = assay: Antiproliferative activity against human MCF-7 cells at 0.63 uM to 10 uM after 20 to 140 hrs; assay type: functional, cell-based; settings: TDE = time-dependent effect
Procedure, shortened: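 MCF-7 cells in DMEM with 5% FBS, seeded at 7500 cells/mL and grown 3 days before compound addition. Exposed to a range of concentrations for up to 144 h. Biomass measured by glutaraldehyde fixation, crystal violet staining, ethanol extraction and absorbance at 590 nm. Expressed as corrected T/C % = (T−C0)/(C−C0)·100.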

[6] = molecular target: Prostaglandin G/H synthase 2 (Homo sapiens) (UniProt P35354); assay: Inhibition of human COX-2 at 10 uM by ELISA relative to licofelone
Mus musculus [7] = assay: Antiinflammatory activity against xylene-induced ear edema in Kunming mouse assessed as reduction in ear swelling thickness at 25 mg, ip administered 2 hrs post challenge measured after 30 mins; assay type: functional; procedure, shortened: as §1
Mus musculus [8] = assay: Antiinflammatory activity against xylene-induced ear edema in Kunming mouse assessed as reduction in ear swelling weight at 200 mg, […]; assay type: functional
Mus musculus [9] = assay: Antiinflammatory activity against xylene-induced ear edema in Kunming mouse assessed as reduction in ear swelling thickness at 200 mg, ip administered 2 hrs post challenge measured after 30 mins; assay type: functional; procedure, shortened: as §1
Mus musculus [10] = assay: Antiinflammatory activity against xylene-induced ear edema in ip dosed Kunming mouse assessed as reduction in ear swelling administered 2 hrs post challenge measured after 30 mins; assay type: functional, organism-based; procedure, shortened: as §1
Mus musculus [11] = assay: Antiinflammatory activity against xylene-induced ear edema in Kunming mouse assessed as reduction in ear swelling weight at 25 mg, […]; assay type: functional

| Structure (SMILES) | inhibition (INH) (Mus musculus [1]) | IC50 (MCF7 [2]) | inhibition (INH) (Mus musculus [3]) | IC50 (MDA-MB-231) | inhibition [4] | Activity (MCF7 [5]) | inhibition [6] | inhibition (INH) (Mus musculus [7]) | inhibition (INH) (Mus musculus [8]) | inhibition (INH) (Mus musculus [9]) | inhibition (Mus musculus [10]) | inhibition (INH) (Mus musculus [11]) |
| --- | --- | --- | --- | --- | --- | --- | --- | --- | --- | --- | --- | --- |
| Cc1ccc(C(=O)OCC(=O)c2c(-c3ccc(Cl)cc3)c(-c3ccccc3)c3n2CC(C)(C)C3)cc1 | 21% | > 50 µM | 22.8% | > 50 µM |  |  |  |  |  |  |  |  |
| Cc1cccc(C(=O)OCC(=O)c2c(-c3ccc(Cl)cc3)c(-c3ccccc3)c3n2CC(C)(C)C3)c1 | 50.7% | 3.8 µM | 17.5% | > 50 µM |  |  |  |  |  |  |  |  |
| CC1(C)Cc2c(-c3ccccc3)c(-c3ccc(Cl)cc3)cn2C1 |  | 5.6 µM |  | 19.7 µM |  |  |  |  |  |  |  |  |
| CC1(C)Cc2c(-c3ccccc3)c(-c3ccc(Cl)cc3)c(C(=O)COC(=O)c3ccc(Cl)cc3Cl)n2C1 | 8% | 6.7 µM | 43.9% | > 50 µM |  |  |  |  |  |  |  |  |
| CCC(=O)OCC(=O)c1c(-c2ccc(Cl)cc2)c(-c2ccccc2)c2n1CC(C)(C)C2 | 12.3% | 1.7 µM | 3.5% | 3.1 µM | 11% | tde | 9% |  |  |  |  |  |
| CC1(C)Cc2c(-c3ccccc3)c(-c3ccc(Cl)cc3)c(C(=O)COC(=O)c3ccccc3O)n2C1 | 14.5% | 8.2 µM | 31.6% | > 50 µM |  |  |  |  |  |  |  |  |
| CC1(C)Cc2c(-c3ccccc3)c(-c3ccc(Cl)cc3)c(C(=O)COC(=O)c3ccc([N+](=O)[O-])cc3)n2C1 | 6.5% | 4.8 µM | 1.8% | 7.3 µM |  |  |  |  |  |  |  |  |
| CC1(C)Cc2c(-c3ccccc3)c(-c3ccc(Cl)cc3)c(C(=O)COC(=O)Cc3ccccc3)n2C1 | 35.8% | 4.7 µM | 26.3% | > 50 µM |  |  |  |  |  |  |  |  |
| CC(=O)OCC(=O)c1c(-c2ccc(Cl)cc2)c(-c2ccccc2)c2n1CC(C)(C)C2 | 37% | 2.5 µM | 19.3% | 4.4 µM | 11% |  | 9% |  |  |  |  |  |
| COc1ccccc1C(=O)OCC(=O)c1c(-c2ccc(Cl)cc2)c(-c2ccccc2)c2n1CC(C)(C)C2 | 18.1% | 4.5 µM | 31.6% | > 50 µM |  |  |  |  |  |  |  |  |
| COc1ccc(C(=O)OCC(=O)c2c(-c3ccc(Cl)cc3)c(-c3ccccc3)c3n2CC(C)(C)C3)cc1 | 10.1% | 11.9 µM | 15.8% | > 50 µM |  |  |  |  |  |  |  |  |
| O=c1[nH]cc(F)c(=O)[nH]1 [FLUOROURACIL] |  | 4.7 µM |  | 9.6 µM |  |  |  |  |  |  |  |  |
| CCCCCC(=O)c1c(-c2ccc(Cl)cc2)c(-c2ccccc2)c2n1CC(C)(C)C2 | 37% | 5.4 µM | 14% | 31.3 µM | 11% |  | 9% |  |  |  |  |  |
| Cc1cc(C(=O)OCC(=O)c2c(-c3ccc(Cl)cc3)c(-c3ccccc3)c3n2CC(C)(C)C3)cc([N+](=O)[O-])c1 | 26.8% |  | 7% |  |  |  |  |  |  |  |  |  |
| CC(C)Cc1ccc(C(C)C(=O)O)cc1 (stereo unspecified) [IBUPROFEN] | 54.3% |  | 51.2% |  |  |  |  |  |  |  |  |  |
| Cc1ccccc1C(=O)OCC(=O)c1c(-c2ccc(Cl)cc2)c(-c2ccccc2)c2n1CC(C)(C)C2 | 34.1% | 6.2 µM | 12.3% | 12.9 µM |  |  |  |  |  |  |  |  |
| CC1(C)Cc2c(-c3ccccc3)c(-c3ccc(Cl)cc3)c(CC(=O)O)n2C1 [LICOFELONE] | 52.2% | 5.5 µM | 43.9% | 36.7 µM |  |  |  | 49.2% | 77.2% | 74.6% | Dose-dependent effect | 33.3% |
| CC(=O)c1c(-c2ccc(Cl)cc2)c(-c2ccccc2)c2n1CC(C)(C)C2 | 50.7% | 2 µM | 54.4% | 3.3 µM | 11% | tde | 9% |  |  |  |  |  |
| CC1(C)Cc2c(-c3ccccc3)c(-c3ccc(Cl)cc3)c(C(=O)COC(=O)Cc3ccc(Cl)cc3)n2C1 | 37% | 7.1 µM | 35.1% | > 50 µM |  |  |  |  |  |  |  |  |
| CC1(C)Cc2c(-c3ccccc3)c(-c3ccc(Cl)cc3)c(C(=O)COC=O)n2C1 | 20.3% | 1.5 µM | 19.3% | 1.8 µM | 11% | tde | 9% |  |  |  |  |  |
| Cc1ccc(-c2cc(C(F)(F)F)nn2-c2ccc(S(N)(=O)=O)cc2)cc1 [CELECOXIB] | 47.9% |  | 46.3% |  |  |  |  |  |  |  |  |  |
| CC1(C)Cc2c(-c3ccccc3)c(-c3ccc(Cl)cc3)c(C(=O)CCl)n2C1 | 24.6% | 5.8 µM | 28.1% | 35.4 µM | 11% |  | 9% |  |  |  |  |  |
| CC1(C)Cc2c(-c3ccccc3)c(-c3ccc(Cl)cc3)c(C(=O)COC(=O)c3ccc(Cl)cc3)n2C1 | 29.7% | 3.9 µM | 24.6% | > 50 µM |  |  |  |  |  |  |  |  |
| CCC(=O)c1c(-c2ccc(Cl)cc2)c(-c2ccccc2)c2n1CC(C)(C)C2 | 22.5% | 8.7 µM | 24.6% | 19.2 µM | 11% |  | 9% |  |  |  |  |  |
| CC1(C)Cc2c(-c3ccccc3)c(-c3ccc(Cl)cc3)c(C(=O)COC(=O)c3ccccc3Cl)n2C1 | 20.3% | 5.2 µM | 12.3% | 31.8 µM |  |  |  |  |  |  |  |  |
| CC1(C)Cc2c(-c3ccccc3)c(-c3ccc(Cl)cc3)c(C(=O)COC(=O)c3cccc(Cl)c3)n2C1 | 1.4% | 5.2 µM | 3.5% | > 50 µM |  |  |  |  |  |  |  |  |
